Bioassay records: PubChem, Johns Hopkins Ion Channel Center
A selection: hits, their analogues and other compounds. The true share with any hit is near 3.7%.
Kir21 block: inhibitors of mouse Kir2.1 inward-rectifier potassium channel; P35561; HEK293-Kir2.1, FluxOR thallium flux fluorescence; active compounds read low; AID 1672; 310,000 compounds, 0.85% hits; B-score at 10 µM;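 active = fluorescence ratio B-score at or below minus 3 SD of library scores, with starting-brightness B-score within 2 SD, cut at about -4.2 in these data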;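 note: channel flux triggered by added potassium and thallium sulfate stimulus; B-score of peak minus minimum fluorescence over baseline after thallium stimulus; more negative B-score means stronger Kir2.1 block with less thallium influx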
KCNQ1 inh: blocks the human KCNQ1 potassium channel. P51787. CHO-K1 KCNQ1, FluxOR thallium flux fluorescence; active compounds read high. AID 2642. B-score at 10 µM. 310,000 compounds, 1.3% hits;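 active = compounds whose thallium flux B-score, printed positive for inhibition, exceeds three library SD while starting fluorescence stays within three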;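 note: channel opened by potassium depolarization with thallium stimulus after 20 min compound exposure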
KCNK9 inh: blocks the human KCNK9 two-pore domain potassium channel | Q9NPC2 | HEK293 KCNK9, FluxOR thallium flux fluorescence; active compounds read low | B-score at 10 µM | 310,000 compounds, 1.2% hits | AID 488922;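 active = ratio B-score over 3 SD below the library mean, with starting fluorescence within 5 SD of its mean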;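 note: negative B-score means less thallium flux so channel inhibition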
Target sequence (Q9NPC2 whole entry, looked up, the tested form may be a part): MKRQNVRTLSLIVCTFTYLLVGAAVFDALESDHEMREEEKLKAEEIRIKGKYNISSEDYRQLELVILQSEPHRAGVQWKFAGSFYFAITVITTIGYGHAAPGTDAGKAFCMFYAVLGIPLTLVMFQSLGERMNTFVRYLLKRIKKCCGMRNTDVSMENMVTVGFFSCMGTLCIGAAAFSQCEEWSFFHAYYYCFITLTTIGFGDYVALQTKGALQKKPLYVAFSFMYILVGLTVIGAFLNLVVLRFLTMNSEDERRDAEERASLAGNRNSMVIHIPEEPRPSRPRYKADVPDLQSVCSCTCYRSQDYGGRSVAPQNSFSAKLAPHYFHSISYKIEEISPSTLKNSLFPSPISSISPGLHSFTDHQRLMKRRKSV
hERG rescue: hERG (human) protection from proarrhythmic block; Q12809; CHO-hERG, FluxOR thallium flux, dofetilide IC70 present; activation (rescue from dofetilide block), less the hit threshold, % at 10 µM; 310,000 compounds, 0.51% hits; AID 1511;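 active = activation above the mean of controls blocked by dofetilide plus 5 SD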;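 note: thallium influx through hERG after potassium depolarization seen as dye fluorescence rise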
KCNQ1 pot: potentiators or activators of human KCNQ1 potassium channel; CHO-K1 KCNQ1, thallium flux FluxOR fluorescence; active compounds read high; B-score at 10 µM; 310,000 compounds, 0.35% hits;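 active = fluorescence ratio B-score, a plate-corrected score, at least three library SD, with initial intensity B-score within 5 SD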
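Material: CHO-K1 cells stably expressing KCNQ1. Medium: assay buffer for compound exposure, DMSO matched across wells. Reagent: K+/Tl+ depolarizing stimulus. Compound dosing: single-concentration screen. Times: 37 °C overnight plating, 90-min dark dye load, 20-min compound pretreatment. Technique: FluxOR Tl+ flux fluorescence.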
KCNK3 block: human KCNK3 channel inhibition, primary screen; CHO-KCNK3 thallium flux, FluxOR fluorescence; active compounds read low; B-score at 10 µM; 340,000 compounds, 0.84% hits; AID 602410;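 active = B-score under library mean minus 4 SD, starting fluorescence ratio at most library mean plus 5 SD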;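 note: more negative B-score means stronger inhibition of thallium flux through KCNK3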
KCNK9 block conf: human KCNK9 inhibitor confirmation; 4,900 compounds, 43% hits; AID 492992; shares compounds with KCNK9 inh; inhibition, % at 10 µM; HEK293 KCNK9 cells, FluxOR thallium flux fluorescence;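 active = thallium signal inhibited by more than 5 SD of the compound-free buffer control wells, on both duplicate plates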;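 note: 0% = assay buffer control wells without compound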
Kir21 sel: selectivity of KCNK9 modulators against mouse Kir2.1. shares compounds with KCNK9 inh. Kir2.1 cells, FluxOR thallium flux fluorescence. inhibition, % at 10 µM. 4,900 compounds, 4% hits. AID 492993;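 active = thallium signal drop more than 5 SD beyond the mean of the no-compound control wells, seen in both duplicate plates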;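 note: signal is fluorescence rise after thallium addition divided by baseline fluorescence; plate controls were assay buffer only for no effect and full block by chlorpromazine control for full effect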
HEK293 Tl ctr: second counter-screen for KCNK9 modulators: effect in non-induced cells; non-induced KCNK9-HEK293, FluxOR thallium flux; inhibition, % at 10 µM; shares compounds with KCNK9 inh; AID 492997; 4,900 compounds, 40% hits;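 active = thallium signal drop beyond 5 SD of the untreated control mean, on both duplicate plates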;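 note: plate controls were buffer only IC0 wells for no effect and SID17386958 at its maximal inhibitory level for full effect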
An asterisk follows results filed as active; i = inactive; nt = not tested or not shown.

SMILES	Kir21 block	KCNQ1 inh	KCNK9 inh	hERG rescue	KCNQ1 pot	KCNK3 block	KCNK9 block conf	Kir21 sel	HEK293 Tl ctr
COc1ccccc1NC(=S)NC(=O)c1c(-c2ccccc2Cl)noc1C	-0.18	i	i	-7	i	i	i	i	i
CCOC(=O)/C(=C/c1c2ccccc2cc2ccccc12)NC(=O)c1ccccc1	-0.03	i	-16*	-7	i	-11*	58%*	i	39%*
COc1cc(OC)c2c(-c3ccccc3)cc(=O)oc2c1C(CCN1CCN(c2ccccc2)CC1)c1ccc(N(C)C)cc1 (centres undefined)	-0.45	i	i	-14	i	i	nt	nt	nt
Cc1c(C(=O)N2CCc3ccccc32)oc2ccccc12	-0.55	i	i	-10	i	i	nt	nt	nt
CCOC(=O)C1CCCN(C(=O)COC(=O)c2ccc(C#N)cc2)C1 (centres undefined)	0.39	i	i	-12	i	i	nt	nt	nt
CNC(=S)Nc1cccc([N+](=O)[O-])c1	0.52	i	i	-6	i	i	nt	nt	nt
O=C(NCCc1ccccc1F)C1CCC(=O)N(CCCN2CCCC2=O)C1 (centres undefined)	2	i	i	-15	i	i	nt	nt	nt
COc1cccc2c1Oc1ncccc1N(C(=O)CCC(=O)NCc1ccc(C)cc1)C2	-0.53	i	i	-4	i	i	nt	nt	nt
NNC(=O)c1cnn(-c2ccccc2)c1-n1cccc1	-1.5	i	i	-13	i	i	nt	nt	nt
CN(CC(=O)Nc1ccccc1C(F)(F)F)CC(=O)N1CCCCCC1	nt	nt	nt	nt	nt	i	nt	nt	nt
CN(CC(=O)Nc1cccc(F)c1)C(=O)CCCc1cccs1	-0.75	i	i	-7	i	i	nt	nt	nt
COc1ccc(NC(=O)Nc2cccc3c2O[C@H](CN(C)C(=O)NC(C)C)[C@@H](C)CN([C@H](C)CO)C3=O)cc1	nt	nt	nt	nt	nt	i	nt	nt	nt
CCC(Oc1ccccc1)C(=O)N1CCN(S(=O)(=O)c2ccccc2)CC1 (centres undefined)	nt	nt	nt	nt	nt	i	nt	nt	nt
Cc1noc(NS(=O)(=O)c2ccc(NC(=O)Nc3ccc(Cl)c(Cl)c3)cc2)c1C	-0.08	i	i	-14	i	i	i	i	i
COc1cc(CNc2ncnc3c2[nH]c2ccc(C)cc23)cc(OC)c1	0.16	i	i	-13	i	i	nt	nt	nt
CCOc1ccc(Br)cc1C1=NN(C(C)=O)C(c2ccc([N+](=O)[O-])s2)O1 (centres undefined)	0	i	-10*	-7	i	-10*	63%*	i	40%*
COC(=O)c1sc(-c2ccc(Cl)cc2)cc1NC(=O)CSCC(=O)O	0.01	i	i	-13	i	i	i	i	i
Nc1c(-c2ccc(Cl)cc2)cnc2c(-c3ccccc3)cnn12	0.83	i	i	-5	i	i	nt	nt	nt
CCC(=O)c1ccccc1OCCN1CCN(Cc2ccccc2)CC1	-3.6	i	i	-8	i	i	i	i	i
Cc1ncc(CN2CCN(CCc3ccccc3)C(CCO)C2)s1 (centres undefined)	-0.73	i	i	-14	i	i	nt	nt	nt
COc1ccccc1NS(=O)(=O)c1ccc(O)c(C(=O)OCC(=O)c2ccc(Cl)cc2Cl)c1	0.24	i	i	-5	i	i	nt	nt	nt
CCOC(=O)[C@H]1[C@H]2COc3cc(OC)ccc3[C@@H]2N2C(=O)c3cc(F)ccc3NC(=O)[C@@]12C	nt	nt	nt	nt	nt	i	nt	nt	nt
COc1ccc(-c2noc(CN(C)CCC3CCCCO3)n2)cc1 (centres undefined)	-1.2	i	i	-5	i	i	i	i	i
COc1ccc(CNC(=O)CN(c2ccc(C(C)C)cc2)S(=O)(=O)c2c(C)noc2C)cc1	-0.85	i	i	-8	i	i	nt	nt	nt
CCOc1ccc2nc(SCC(=O)NC(=O)NCc3ccco3)[nH]c2c1	1.1	i	i	-11	i	i	i	i	i
SMILES	Kir21 block	KCNQ1 inh	KCNK9 inh	hERG rescue	KCNQ1 pot	KCNK3 block	KCNK9 block conf	Kir21 sel	HEK293 Tl ctr
COC(=O)CSc1nc(N)c(C#N)c(-c2ccco2)c1C#N	0.13	i	i	-18	i	i	nt	nt	nt
Cn1/c(=N/NC(=O)c2ccccc2Br)sc2ccccc21	0.93	i	i	-3	i	i	nt	nt	nt
COc1cc(C(=O)N2CCN(S(=O)(=O)c3ccc(C)cc3C)CC2)ccc1OCC(=O)N1CCOCC1	nt	nt	nt	nt	nt	i	nt	nt	nt
Cn1c(Cn2nnc(-c3ccccc3)n2)nnc1SCc1ccccc1Cl	1.1	i	i	-9	i	i	nt	nt	nt
CC(C)C(C)(C#N)NC(=O)CSc1nc2scc(-c3ccco3)c2c(=O)n1-c1ccccc1 (centres undefined)	0.51	i	i	-7	i	i	nt	nt	nt
Cc1ccc(-c2cc(-c3ccc(C)cc3O)[nH]n2)cc1	0.76	i	i	-4	i	i	nt	nt	nt
O=c1sc(N2CCN(c3ccccc3F)CC2)nc2ccsc12	-0.23	i	-13*	-10	i	i	36%*	i	40%*
CCN(c1ccccc1)c1nc2ccsc2c(=O)s1	-1.3	i	i	-13	i	i	i	i	i
CC(C)(C)CC(=O)N1CCN(c2ccc(S(=O)(=O)N3CCOCC3)cc2[N+](=O)[O-])CC1	nt	nt	nt	nt	nt	i	nt	nt	nt
O=C(Nc1ccccc1F)C(=O)Nc1cccc2ccccc12	0.14	i	i	-2	i	i	nt	nt	nt
Cc1ccc(SCc2nn(C)c(Cl)c2C=O)cc1	0	i	i	-7	i	i	nt	nt	nt
O=C(CSc1nncs1)NCCCc1ccccc1	-0.02	i	i	-6	i	i	nt	nt	nt
CC(C)N1CCc2c(sc(NC(=O)c3nc4ccccc4s3)c2C(N)=O)C1	-1.1	i	i	-8	i	i	nt	nt	nt
CCCOc1ccc(CNC(=O)c2ccc3c(c2)N(CC)CCS3)cc1	-0.77	i	i	-10	i	i	i	i	i
CC1(C)C[C@H](O)[C@]2(CO)[C@H](O)C[C@]3(C)C(=CCC4[C@@]5(C)CC[C@H](O)C(C)(C)C5CC[C@]43C)[C@@H]2C1 (some centres undefined)	nt	nt	nt	nt	nt	i	nt	nt	nt
